The text below walks through data of ChEMBL document CHEMBL4257458, “Antiproliferative activities of alkaloid-like compounds” (Medchemcomm, 2017).

Data set [1] has as its system MDA-MB-231. In words: Growth inhibition of human MDA-MB-231 cells at 50 uM after 48 hrs by MTS assay. The format is functional, cell-based. In a few lines:
(§1)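 Cells in DMEM with 10% FBS and 1% penicillin/streptomycin, 37 °C, 5% CO2; 7 × 10^3 cells per well, serum removed after 24 h, then compound (1–50 μM; DMSO ≤0.1%) for 48 h. MTS reagent 4 h at 37 °C, OD 550 nm; blank-subtracted, normalised to DMSO control (100%). IC50 by nonlinear regression; triplicates.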
A general note: Formazan colour is commonly taken as a measure of viable cells.

In data set [2] the test system is MDA-MB-231. In words: Growth inhibition of human MDA-MB-231 cells after 48 hrs by MTS assay. It is filed as functional, cell-based. Conditions: MDA-MB-231, 48 h. In a few lines: as §1
The next data set relates to CCRF-CEM. In words: Growth inhibition of human CCRF-CEM cells after 48 hrs by SRB assay. The format is functional, cell-based. A general note: Sulforhodamine B stains cellular protein and so reports cell mass.
In a further data set the test system is HL-60(TB). In words: Growth inhibition of human HL-60(TB) cells after 48 hrs by SRB assay. The format is functional, cell-based. The following applies: HL-60, 48 h.
A further data set has as its system MOLT-4. In words: Growth inhibition of human MOLT4 cells after 48 hrs by SRB assay. It is filed as functional, cell-based. The following applies: MOLT-4, 48 h.
A further data set has as its system RPMI-8226. In words: Growth inhibition of human RPMI8226 cells after 48 hrs by SRB assay. The format is functional, cell-based. Conditions: RPMI-8226, 48 h.
In another data set the test system is NCI-H522. In words: Growth inhibition of human NCI-H522 cells after 48 hrs by SRB assay. The following applies: NCI-H522, 48 h. The format is functional, cell-based.
The subject of a further data set is EKVX. In words: Growth inhibition of human EKVX cells after 48 hrs by SRB assay. The format is functional, cell-based.
In a further data set the test system is COLO 205. In words: Growth inhibition of human COLO205 cells after 48 hrs by SRB assay. The format is functional, cell-based. The following applies: COLO 205, 48 h.
The next data set concerns HT-29. In words: Growth inhibition of human HT-29 cells after 48 hrs by SRB assay. The format is functional, cell-based. Conditions: HT-29, 48 h.
The test system of the next data set is SW-620. In words: Growth inhibition of human SW620 cells after 48 hrs by SRB assay. The format is functional, cell-based. The following applies: SW-620, 48 h.
In the next data set the test system is SF-539. In words: Growth inhibition of human SF539 cells after 48 hrs by SRB assay. Conditions: SF-539, 48 h. The format is functional, cell-based.
The test system of another data set is SK-MEL-28. In words: Growth inhibition of human SK-MEL-28 cells after 48 hrs by SRB assay. The format is functional, cell-based. The following applies: SK-MEL-28, 48 h.
The next data set deals with SK-MEL-5. In words: Growth inhibition of human SK-MEL-5 cells after 48 hrs by SRB assay. Conditions: SK-MEL-5, 48 h. The format is functional, cell-based.
The test system of the next data set is MDA-MB-435. In words: Growth inhibition of human MDA-MB-435 cells after 48 hrs by SRB assay. It is filed as functional, cell-based. Conditions: MDA-MB-435, 48 h.
The subject of the next data set is OVCAR-3. In words: Growth inhibition of human OVCAR3 cells after 48 hrs by SRB assay. The format is functional, cell-based. The following applies: OVCAR-3, 48 h.
In the next data set the test system is CAKI-1. In words: Growth inhibition of human Caki1 cells after 48 hrs by SRB assay. The format is functional, cell-based. Conditions: CAKI-1, 48 h.
Another data set concerns RXF 393. In words: Growth inhibition of human RXF393 cells after 48 hrs by SRB assay. Conditions: RXF 393, 48 h. The format is functional, cell-based.
A further data set has as its system DU-145. In words: Growth inhibition of human DU145 cells after 48 hrs by SRB assay. It is filed as functional, cell-based. Conditions: DU-145, 48 h.
Data set [3] relates to MCF7. In words: Growth inhibition of human MCF7 cells after 48 hrs by SRB assay. The format is functional, cell-based. Conditions: MCF7, 48 h.
Data set [4] relates to MDA-MB-231. In words: Growth inhibition of human MDA-MB-231 cells after 48 hrs by SRB assay. The format is functional, cell-based. The following applies: MDA-MB-231, 48 h.
For a further data set, the system named is Hs-578T. In words: Growth inhibition of human Hs 578T cells after 48 hrs by SRB assay. It is filed as functional, cell-based.
The subject of the next data set is T47D. In words: Growth inhibition of human T47D cells after 48 hrs by SRB assay. It is filed as functional, cell-based.
The next data set deals with Vero. In words: Antiproliferative activity against African green monkey Vero cells harboring GFP at 50 ug/ml after 4 days by fluorescence assay relative to control. The following applies: chlorocebus sabaeus, 96 h. The format is cell-based. In a few lines: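 GFP-expressing VERO (ATCC CCL-81 stably transfected with pEGFP-N1) in MEM with 10% heat-inactivated FBS, pyruvate, NaHCO3 (geneticin omitted during assay); 3.3 × 10^4 cells per mL; compound added, 4 days at 37 °C, 5% CO2; quadruplicate; fluorescence ex 485/em 535 nm, day-0 signal subtracted; % cytotoxicity = [1 − (FU treated/FU 0.5% DMSO)] × 100; ellipticine positive control.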

In data set [5] the test system is MDA-MB-231. In words: Antiproliferative activity against human MDA-MB-231 cells assessed as cell viability at 75 uM after 48 hrs by MTS assay relative to control. The format is functional. The following applies: MDA-MB-231, 48 h, read-out: Activity.
In a further data set the test system is PC-3. In words: Growth inhibition of human PC3 cells after 48 hrs by SRB assay. The format is functional, cell-based. The following applies: PC-3, 48 h.
Data set [6] relates to MDA-MB-231. In words: Growth inhibition of human MDA-MB-231 cells assessed as cell viability at 50 uM after 48 hrs by MTS assay relative to control. The format is functional. The following applies: MDA-MB-231, 48 h, read-out: Activity. In a few lines:
as §1

Data set [7] concerns MDA-MB-231. In words: Cell cycle arrest in human MDA-MB-231 cells assessed as decrease in G0/G1 phase at 20 uM after 24 hrs by propidium iodide staining based flow cytometry relative to control. It is filed as functional. The arrangement: scale not given: the % may be the effect or the level left. In a few lines:
(§2)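 MDA-MB-231 seeded at 5 × 10^5 per well, serum-starved 24 h, then treated 24 h (DMSO 0.1% control). Fixed overnight in 80% ethanol at 0 °C, washed, resuspended in PBS with 0.1% Triton X-100 and 0.1 mg mL−1 RNase A, stained with PI (50 μg mL−1) 30 min dark at 37 °C; flow cytometry, 1 × 10^4 events per sample; mean ± SEM of ≥3 independent experiments.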

For data set [8], the system named is MDA-MB-231. In words: Cell cycle arrest in human MDA-MB-231 cells assessed as increase in G2/M phase at 20 uM after 24 hrs by propidium iodide staining based flow cytometry relative to control. The format is functional. In a few lines:
as §2

Data set [9] deals with MDA-MB-231. In words: Induction of apoptosis in human MDA-MB-231 cells after 48 hrs by Annexin V-FITC/propidium iodide staining based flow cytometry. The format is functional, cell-based. In a few lines:
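MDA-MB-231 at 1 × 10^5 per well, treated 48 h, 24 h after serum removal, at 20–40 μM (DMSO 0.1% v/v control). Cells trypsinised, washed in cold PBS, stained with Annexin V-FITC and PI (50 μg mL−1) in binding buffer, 20 min dark at 0 °C; flow cytometry scoring viable, early/late apoptotic and necrotic fractions; 3 independent experiments.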
A general note: A flow cytometer gives signals particle by particle.

Data set [10] relates to MCF7. In words: Antiproliferative activity against human MCF7 cells at 50 uM after 48 hrs by MTS assay. The format is functional, cell-based. In a few lines:
as §1

In data set [11] the test system is MDA-MB-231. In words: Antiproliferative activity against human MDA-MB-231 cells assessed as cell viability at 20 uM after 48 hrs by MTS assay relative to control. The following applies: MDA-MB-231, 48 h, read-out: Activity. The format is functional. In a few lines:
as §1

The source made the active and inactive calls. No cut-off for these calls is given here. Where only a bound is given, the exact number is not on record here.

Broadly, the IC50 is the concentration that gives 50% inhibition. On to `COC(=O)C[C@H]1C(=O)C=C2C3CC4CC(CC[C@@]4(C)N21)[C@]3(C)NC(C)=O` (some centres not stated), for which, in the data set with MDA-MB-231 [1], the “growth inhibition (GI)” value was “inactive”. Also, the IC50 with MDA-MB-231 [2] was greater than 50 µM.
As to `COC(=O)/C=C1\C(=O)C=C2C3CC4CC(CCC4(C)N21)C3(C)NC(C)=O` (configuration not stated), the IC50 turned out to be 4.4 µM in the data set on CCRF-CEM; 5.5 µM with HL-60(TB); 2.4 µM in the data set with MOLT-4; 4.1 µM in the data set on RPMI-8226; 2 µM in the data set on NCI-H522; 12.2 µM in the data set on EKVX. The concentration for half-maximal inhibition (IC50) with COLO 205 stood at 7.8 µM; in the data set with HT-29, 7.5 µM; in the data set with SW-620 it was 2.8 µM; in the data set on SF-539, 3.3 µM; with SK-MEL-28 it was 1.8 µM; with SK-MEL-5, 6.3 µM. Also, the concentration for half-maximal inhibition (IC50) stood at 5.9 µM with MDA-MB-435; 11.8 µM with OVCAR-3; 5.3 µM in the data set with CAKI-1; 6.7 µM in the data set on RXF 393; 16.9 µM in the data set with DU-145; 7.1 µM with MCF7 [3]. Besides, the IC50 in the data set on MDA-MB-231 [4] was 38.9 µM; with Hs-578T, 10.9 µM; with T47D it was 22.7 µM; with PC-3, 15.7 µM. The same compound returned an Activity in the data set on Vero of 77%. Also, the viability at 75 µM with MDA-MB-231 [5] was 80%.
For the compound `CC(=O)N[C@@]1(C)C2CC[C@@]3(C)N=C(C)C1CC3C2` (relative stereo), the “growth inhibition (GI)” value in the data set with MDA-MB-231 [1] is “inactive”.
Still for that read-out and setting: the same measure for `CCC(=O)N[C@@]1(C)C2CC[C@]3(C)C(C2)CC1[C@H](CC)N3C` (some centres not stated): “inactive”.
Still for that read-out and setting: the same measure for `CCC(=O)N[C@@]1(C)C2CC[C@@]3(C)N=C(CC)C1CC3C2` (relative stereo): “inactive”; for `CC(=O)N[C@@]1(C)C2CC[C@@]3(C)N=C(CCl)C1CC3C2` (relative stereo): “inactive”.
With `C[C@]1(NC(=O)CCl)C2CC[C@@]3(C)N=C(CCl)C1CC3C2` (relative stereo), the viability at 50 µM in the data set on MDA-MB-231 [6] was 24%. This compound gave an IC50 with MDA-MB-231 [2] of 7.9 µM. In addition, the Activity is 20% with MDA-MB-231 [7], 15% in the data set with MDA-MB-231 [8], “Dose-dependent effect” with MDA-MB-231 [9] and 84% in the data set on Vero. Moreover, in the data set with MCF7 [10], the outcome was inactive. Moreover, the viability at 20 µM in the data set on MDA-MB-231 [11] came to 90%.
For the compound `CCC(=O)N[C@@]1(C)C2CC[C@@]3(C)N[C@@H](CC)C1CC3C2` (some centres not stated), the “growth inhibition (GI)” value in the data set with MDA-MB-231 [1] was “inactive”.
On the same count and under the same terms, the result for `CC(=O)N[C@@]1(C)C2CC[C@@]3(C)N[C@@H](C)C1CC3C2` (some centres not stated) reads “inactive”.
As to `CC(=O)N[C@@]1(C)C2CC[C@@]3(C)N[C@@H](CCl)C1CC3C2` (some centres not stated), the “growth inhibition (GI)” value in the data set with MDA-MB-231 [1] is “inactive”.
On the same count and under the same terms, the same measure for `CC(=O)N[C@@]1(C)C2CC[C@]3(C)C(C2)CC1[C@H](C)N3C` (some centres not stated): “inactive”.
